According to publication PMC3031457 (Anti-cancer drugs, 2009):
Read-outs that look alike come from different tables or passages of the source. Marks after values point to notes of the source that are not given here.

Key:
AsPC-1 [1] = experiment: Cell viability assay; assay type: cell-based, human; conditions: read-out: IC50 (μM) AsPC-1
In short: (§1)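 Cells were grown in RPMI-1640 with 10% FBS, pyruvate, HEPES, glutamine and antibiotics at 37°C, 5% CO2, and seeded at 6000 cells/well. After 24 h adherence, half the medium was replaced with serially diluted test compound, 5-fluorouracil, or methanol-containing medium. Exposure lasted 72 h. MTT (5 mg/ml solution) was then added for 3 h at 37°C, formazan dissolved in HCl-acidified isopropanol, and absorbance read at 570 nm.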

BxPC-3 [2] = experiment: Cell viability assay; assay type: cell-based, human; conditions: read-out: IC50 (μM) BxPC-3
In short: as §1

MIA PaCa2 [3] = experiment: Cell viability assay; assay type: cell-based, human; conditions: read-out: IC50 (μM) MIA PaCa2
In short: as §1

Panc-1 [4] = experiment: Cell viability assay; assay type: cell-based, human; conditions: read-out: IC50 (μM) Panc-1
In short: as §1

[5] = system: genomic salmon testes DNA; experiment: DNA intercalation assay; assay type: binding; conditions: for % DNA intercalation: 25 μg/ml, ethidium bromide displacement; for DNA intercalation (in words): 5 and 25 μg/ml
In short: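 Genomic salmon testes DNA (0.5 μg) was equilibrated with 1.27 μM ethidium bromide for 30 min at room temperature. Test compound (5 or 25 μg/ml), methanol vehicle, 1 μM doxorubicin (positive control) or 100 μM etoposide (negative control) was added for a further 30 min. Ethidium displacement was read as a fluorescence decrease (ex 340, em 590 nm). Mean of 3 experiments ± standard deviation.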

[6] = system: Panc-1, AsPC-1, BxPC-3, and MIA-PaCa2; experiment: Cell viability assay; assay type: cell-based, human; conditions: read-out: IC50 in all pancreatic cell lines
In short: as §1

Vero = experiment: Cell viability assay; assay type: cell-based, African green monkey; conditions: read-out: IC50 (μM) Vero; MTT, 72 hours, n=4 ± SE; normal cell line
In short: as §1

topoisomerase II = topoisomerase II (Homo sapiens, UniProt P11388); experiment: Decatenation reaction of kinetoplast DNA; assay type: biochemical; conditions: for topoisomerase II inhibition (in words) / % Inhibition topoisomeraseII: 25 μg/ml; for % Inhibition topoisomeraseII: decatenation of kinetoplast DNA, 30 minutes; for inhibition at 25 µg/mL: read-out: % Inhibition topoisomeraseII
In short: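 A commercial kit assay was used: 0.2 μg kinetoplast DNA plus 1 U topoisomerase II in ATP/MgCl2/DTT buffer, 20 μl reactions. Test compound was added at 5 or 25 μg/ml (methanol vehicle); 100 μM etoposide in DMSO served as positive control. Reactions ran 30 min at 37°C, were stopped with Sarkosyl loading dye, and resolved on 1% agarose with ethidium bromide. Gel densitometry was used; seven experiments, SEM, Student's t test.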

AsPC-1 cells = experiment: Cell cycle analysis by flow cytometry; assay type: cell-based, human; conditions: 48 hours
In short: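 AsPC-1 cells were trypsinized into 6-well plates and allowed to adhere for 24 h. They were then exposed for 48 h to test compound at 5 or 25 μg/ml, methanol vehicle, medium alone, or 100 nM paclitaxel as positive control. Cells were fixed in ice-cold ethanol (−20°C, 1 h) and stained with propidium iodide plus RNase A (30 min, 37°C) for flow cytometry. Run 3 times.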

Panc-1 [7] = conditions: read-out: IC50 (μM) Panc-1; ref Li et al ([14]); cited from earlier work
MIA PaCa2 [8] = conditions: read-out: IC50 (μM) MIA PaCa2; ref Li et al ([14]); cited from earlier work
AsPC-1 [9] = conditions: read-out: IC50 (μM) AsPC-1; ref Li et al ([14]); cited from earlier work
BxPC-3 [10] = conditions: read-out: IC50 (μM) BxPC-3; ref Li et al ([14]); cited from earlier work

Sequence of topoisomerase II (P11388 whole entry): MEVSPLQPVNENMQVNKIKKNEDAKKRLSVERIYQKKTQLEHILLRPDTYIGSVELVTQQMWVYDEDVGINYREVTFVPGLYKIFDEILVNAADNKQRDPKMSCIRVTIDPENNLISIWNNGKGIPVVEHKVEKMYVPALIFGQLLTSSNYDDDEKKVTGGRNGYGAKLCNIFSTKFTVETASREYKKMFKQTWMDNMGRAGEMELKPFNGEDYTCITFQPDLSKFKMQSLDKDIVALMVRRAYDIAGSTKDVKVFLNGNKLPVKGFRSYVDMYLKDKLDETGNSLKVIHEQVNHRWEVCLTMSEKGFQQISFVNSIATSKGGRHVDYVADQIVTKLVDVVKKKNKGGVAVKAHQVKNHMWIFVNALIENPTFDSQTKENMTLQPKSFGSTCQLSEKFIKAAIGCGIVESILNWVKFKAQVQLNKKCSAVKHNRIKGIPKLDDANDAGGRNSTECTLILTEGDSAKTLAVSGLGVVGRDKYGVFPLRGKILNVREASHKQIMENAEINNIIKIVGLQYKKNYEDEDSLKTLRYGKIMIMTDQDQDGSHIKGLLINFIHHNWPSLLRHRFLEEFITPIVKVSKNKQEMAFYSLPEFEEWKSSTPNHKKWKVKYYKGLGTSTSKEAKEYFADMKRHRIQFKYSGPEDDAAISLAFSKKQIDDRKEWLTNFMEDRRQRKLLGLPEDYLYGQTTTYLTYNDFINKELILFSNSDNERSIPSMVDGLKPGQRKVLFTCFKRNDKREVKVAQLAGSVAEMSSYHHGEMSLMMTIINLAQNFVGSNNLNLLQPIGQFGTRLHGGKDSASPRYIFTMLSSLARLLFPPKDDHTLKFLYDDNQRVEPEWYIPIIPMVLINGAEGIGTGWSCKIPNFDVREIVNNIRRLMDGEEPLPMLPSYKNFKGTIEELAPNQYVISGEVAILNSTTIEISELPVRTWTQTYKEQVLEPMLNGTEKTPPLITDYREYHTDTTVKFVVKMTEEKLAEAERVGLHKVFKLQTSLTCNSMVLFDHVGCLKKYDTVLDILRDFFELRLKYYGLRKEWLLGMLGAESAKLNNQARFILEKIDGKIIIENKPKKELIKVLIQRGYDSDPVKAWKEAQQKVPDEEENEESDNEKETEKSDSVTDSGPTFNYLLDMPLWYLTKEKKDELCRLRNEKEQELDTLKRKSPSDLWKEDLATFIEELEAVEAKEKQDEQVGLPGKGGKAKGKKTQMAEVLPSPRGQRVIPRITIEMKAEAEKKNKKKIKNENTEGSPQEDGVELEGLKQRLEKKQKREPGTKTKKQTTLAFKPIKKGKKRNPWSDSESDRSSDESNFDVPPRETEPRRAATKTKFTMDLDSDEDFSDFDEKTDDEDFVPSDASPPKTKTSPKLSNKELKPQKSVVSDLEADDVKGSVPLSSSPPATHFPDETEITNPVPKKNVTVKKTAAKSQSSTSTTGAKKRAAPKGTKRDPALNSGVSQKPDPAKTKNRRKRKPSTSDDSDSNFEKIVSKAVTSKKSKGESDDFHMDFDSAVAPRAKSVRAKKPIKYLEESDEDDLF

SMILES | IC50 (AsPC-1 [1]; Homo sapiens, ASPC1, 72 h) [µM] | IC50 (BxPC-3 [2]; Homo sapiens, BXPC-3, 72 h) [µM] | IC50 (MIA PaCa2 [3]; Homo sapiens, MIA PaCa-2, 72 h) [µM] | IC50 (Panc-1 [4]; Homo sapiens, PANC-1, 72 h) [µM] | IC50 (AsPC-1 [1]; MTT, 72 hours, n=4 ± SE) [µM] | % DNA intercalation [5] | DNA intercalation (in words) [5] | IC50 (BxPC-3 [2]; MTT, 72 hours, n=4 ± SE) [µM] | IC50 (Vero) [µM] | IC50 (MIA PaCa2 [3]; MTT, 72 hours, n=4 ± SE) [µM] | topoisomerase II inhibition (in words) (topoisomerase II) | % Inhibition topoisomeraseII (topoisomerase II) | IC50 (Panc-1 [4]; MTT, 72 hours, n=4 ± SE) [µM] | Cell cycle arrest (AsPC-1 cells; 5 μg/ml, data not shown) | Cell cycle arrest (AsPC-1 cells; 25 μg/ml) | inhibition at 25 µg/mL (topoisomerase II) [%] | other results
O=c1[nH]cc(F)c(=O)[nH]1 [5-Fluorouracil, 5-fluorouracil, reference compound] | > 38.4 | 5.56 ± 1.64 | 8.31 ± 0.357 | 5.73 ± 0.682 |  |  |  |  |  |  |  |  |  |  |  |  | 
CSc1c2c3c(n1C)C(=O)C(N)=C(Cl)C3=NCC2 [Isobatzelline A] |  |  |  |  | 1.74 ± 0.415 | 54 ^** % | significant intercalation into DNA | 2.39 ± 0.218 | > 17.7 | 4.34 ± 0.22 | significantly inhibited topoisomerase II activity | 36 ^* % | 9.37 ± 0.536 | S-phase cell cycle arrest | S phase |  | IC50 ([6]; MTT, 72 hours): < 10 µM
NC1=C(Cl)C(=O)c2c(C(O)CO)c[nH]c2C1=O (centres unmarked) [Secobatzelline B] | > 19.5 | > 19.5 | > 19.5 | 17.4 ± 0.281 |  |  | no DNA intercalation |  |  |  | no DNA intercalation or topoisomerase II inhibition |  |  | did not have an effect | S phase | 13 | 
CSc1c2c3c(n1C)C(=O)C(=O)C(Cl)=C3NCC2 [Batzelline A] | > 17.7 | > 17.7 | > 17.7 | > 17.7 |  | 18% | no DNA intercalation |  |  |  |  |  |  | S-phase cell cycle arrest | S phase | 58 | 
CSc1c2ccnc3c2c(n1C)C(=O)C(N)=C3Cl [Isobatzelline D] |  |  |  |  | 1.48 ± 0.187 | 47 ^** % |  | 1.48 ± 0.18 | 15.7 ± 1.17 | 2.67 ± 0.295 |  | 26% | 5.72 ± 0.253 | S-phase cell cycle arrest | S phase |  | IC50 ([6]; MTT, 72 hours): < 10 µM
CSC1=Nc2c(O)c(O)c(Cl)c3c2=C1CCN=3 [Batzelline B] |  |  |  |  | > 18.6 | 21% |  | > 18.6 | > 18.6 | > 18.6 | significantly inhibited topoisomerase II activity | 63 ^* % | > 18.6 | did not have an effect | S phase |  | 
Cn1cc2c3c1C(=O)C(N)=C(Cl)C3=NCC2 [Isobatzelline C] | 1.72 ± 0.168 | 1.31 ± 0.185 | 2.34 ± 0.0977 | 9.98 ± 0.384 |  | 56 ^** % |  |  |  |  |  |  |  | S-phase cell cycle arrest | S phase | 27 | IC50 ([6]; Homo sapiens, 72 h): < 10 µM
Cn1cc2ccnc3c2c1C(=O)C(N)=C3Cl [Isobatzelline E] |  |  |  |  | > 21.5 |  | significant intercalation into DNA | > 21.5 | > 21.5 | > 21.5 | significantly inhibited topoisomerase II activity | 95 ^* % | > 21.5 | did not have an effect |  |  | 
N=C1C(Cl)=C(N)C(=O)c2[nH]cc(C(O)CO)c21 (centres unmarked) [Secobatzelline A] | 3.62 ± 0.801 | 4.09 ± 0.146 | 5.63 ± 0.739 | 10.4 ± 1.16 |  |  | significant intercalation into DNA |  |  |  | significantly inhibited topoisomerase II activity |  |  | S-phase cell cycle arrest | S phase | 61 | IC50 ([6]; Homo sapiens, 72 h): < 10 µM
Nc1ccn([C@@H]2O[C@H](CO)[C@@H](O)C2(F)F)c(=O)n1 [Gemcitabine, gemcitabine] |  |  |  |  |  |  |  |  |  |  |  |  |  |  |  |  | IC50 (Panc-1 [7]): 7.2 µM; IC50 (MIA PaCa2 [8]): 14.5 µM; IC50 (AsPC-1 [9]): > 250 µM; IC50 (BxPC-3 [10]): > 250 µM
